Experimental data: ChEMBL document CHEMBL1146066, “4-quinolone derivatives: high-affinity ligands at the benzodiazepine site of brain GABA A receptors. synthesis, pharmacology, and pharmacophore modeling” (J Med Chem, 2006)

Experiments:
[1] = target: GABA-A receptor; anion channel; assay: Displacement of [3H]flumazenil from GABA-A receptor in rat cortical membranes; assay type: cell membranes, Membrane
Procedure, shortened: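 Rat cortex was homogenized in Tris-HCl, washed by centrifugation, incubated 30 min at 37 °C, and stored frozen. Assays used ca. 50 µg protein per 0.55 mL in Tris-citrate 50 mM pH 7.1 with 1 nM [3H]flumazenil for 40 min on ice, then filtered. Nonspecific binding came from 1 µM clonazepam.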

[2] = Selectivity for human GABA-Aalpha1 receptor plus beta-2-gamma-2 over GABA-Aalpha3 receptor plus beta2gamma2
[3] = target: GABA A receptor alpha-1/beta-2/gamma-2 (Homo sapiens); assay: Displacement of [3H]Flumazenil from human GABA-Aalpha1 receptor plus beta-2-gamma-2 expressed in HEK293 cells
[4] = target: T1, GABA A receptor alpha-3/beta-2/gamma-2 (Homo sapiens, UniProt P18507+P34903+P47870); assay: Displacement of [3H]Flumazenil from human GABA-Aalpha3 receptor plus beta-2-gamma-2 expressed in HEK293 cells; assay type: cell-based
T1 sequence (P47870 whole entry): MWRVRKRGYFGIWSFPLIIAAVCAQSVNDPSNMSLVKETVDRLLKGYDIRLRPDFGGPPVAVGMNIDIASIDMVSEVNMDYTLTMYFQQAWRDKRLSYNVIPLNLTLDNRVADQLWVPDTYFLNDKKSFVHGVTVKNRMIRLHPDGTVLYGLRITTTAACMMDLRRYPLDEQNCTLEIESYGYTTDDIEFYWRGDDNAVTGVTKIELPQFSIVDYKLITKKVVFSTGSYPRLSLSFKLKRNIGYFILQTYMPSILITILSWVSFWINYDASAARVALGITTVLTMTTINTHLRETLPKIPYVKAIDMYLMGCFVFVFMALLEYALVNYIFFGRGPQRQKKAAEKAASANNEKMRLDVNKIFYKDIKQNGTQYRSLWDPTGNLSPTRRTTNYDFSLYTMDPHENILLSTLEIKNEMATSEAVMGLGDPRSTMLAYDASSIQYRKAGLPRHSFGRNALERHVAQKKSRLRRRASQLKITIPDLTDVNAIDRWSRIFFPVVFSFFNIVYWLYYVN
T1 sequence (P18507 whole entry): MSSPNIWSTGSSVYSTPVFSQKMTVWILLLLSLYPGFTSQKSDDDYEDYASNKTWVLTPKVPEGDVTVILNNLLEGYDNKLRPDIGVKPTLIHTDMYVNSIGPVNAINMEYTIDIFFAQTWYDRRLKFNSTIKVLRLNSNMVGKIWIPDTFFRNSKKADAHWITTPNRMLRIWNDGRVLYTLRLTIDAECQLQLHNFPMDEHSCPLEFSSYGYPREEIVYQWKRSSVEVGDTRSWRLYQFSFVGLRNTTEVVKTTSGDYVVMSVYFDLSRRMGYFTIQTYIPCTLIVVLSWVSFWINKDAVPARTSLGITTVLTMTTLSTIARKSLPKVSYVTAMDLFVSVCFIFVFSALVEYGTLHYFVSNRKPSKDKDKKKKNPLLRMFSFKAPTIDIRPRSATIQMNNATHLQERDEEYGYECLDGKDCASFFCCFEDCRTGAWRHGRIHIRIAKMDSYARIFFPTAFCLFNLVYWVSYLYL
T1 sequence (P34903 whole entry): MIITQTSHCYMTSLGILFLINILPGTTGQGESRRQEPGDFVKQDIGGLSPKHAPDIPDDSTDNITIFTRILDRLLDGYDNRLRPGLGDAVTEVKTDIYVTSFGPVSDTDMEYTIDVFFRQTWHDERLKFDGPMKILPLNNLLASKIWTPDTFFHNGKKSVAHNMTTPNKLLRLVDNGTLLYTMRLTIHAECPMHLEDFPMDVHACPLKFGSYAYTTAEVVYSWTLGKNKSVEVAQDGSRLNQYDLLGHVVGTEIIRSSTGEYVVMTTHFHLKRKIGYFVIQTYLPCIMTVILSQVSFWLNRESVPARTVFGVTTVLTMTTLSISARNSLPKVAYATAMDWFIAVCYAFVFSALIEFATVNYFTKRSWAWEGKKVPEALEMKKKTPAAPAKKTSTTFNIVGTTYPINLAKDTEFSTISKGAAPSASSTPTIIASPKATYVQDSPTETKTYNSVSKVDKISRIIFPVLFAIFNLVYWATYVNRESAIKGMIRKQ
Procedure, shortened: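 Membranes of HEK 293 cells carrying human α1β2γ2S or α3β2γ2S GABAA receptors, ca. 25 µg protein per 0.55 mL assay in Tris-citrate 50 mM pH 7.1. Incubated with 1 nM [3H]flumazenil (87 Ci/mmol) and test substance at 0-4 °C for 40 min, then filtered on GF/C and washed. Nonspecific binding taken with 1 µM clonazepam.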

CCOC(=O)c1cnc2cc(C)nn2c1O
Ki [1]: > 10000 nM

CCOC(=O)c1cnc2ccccc2c1O
Ki [1]: 78 nM

CCCOC(=O)c1cnc2ccc(Cc3ccccc3)cc2c1O
Ki [1]: 0.17 nM

CCc1ccc2ncc(C(=O)O)c(O)c2c1
Ki [1]: 208 nM

CCc1ccc2ncc(C(=O)OC3CCCC3)c(O)c2c1
Ki [1]: 19 nM

CCOC(=O)c1cnc2ccc(C(C)C)cc2c1O
Ki [1]: 15 nM

CCCCCOC(=O)c1cnc2ccc(CC)cc2c1O
Ki [1]: 35 nM

CCOC(=O)c1cnc2ccc(CC)cc2c1O
Ki [1]: 20 nM

CCc1ccc2ncc(C(=O)OC(CC)CC)c(O)c2c1
Ki [1]: 2600 nM

CCc1ccc2ncc(C(=O)OCC(CC)CC)c(O)c2c1
Ki [1]: 92 nM

CCOC(=O)c1cnc2ccc(Br)cc2c1O
Ratio Ki [2]: 2
Ki [3]: 14 nM
Ki [4]: 26 nM
Ki [1]: 16 nM

CCc1ccc2ncc(C(=O)OC(C)C)c(O)c2c1
Ki [1]: 214 nM

CCc1ccc2ncc(C(=O)OCC(C)CC)c(O)c2c1 (stereo unspecified)
Ki [1]: 28 nM

CCCCOC(=O)c1cnc2ccc(CC)cc2c1O
Ki [1]: 13 nM

CCOC(=O)c1cnc2ccc(C(F)(F)F)cc2c1O
Ki [1]: 122 nM

CCCc1ccc2ncc(C(=O)OCC)c(O)c2c1
Ki [1]: 17 nM

CCc1ccc2ncc(C(=O)OCCC(C)C)c(O)c2c1
Ratio Ki [2]: 22
Ki [3]: 4.1 nM
Ki [4]: 89 nM
Ki [1]: 28 nM

CCCCOC(=O)c1cnc2ccccc2c1O
Ki [1]: 54 nM

CCCCNC(=O)c1cnc2ccc(CC)cc2c1O
Ki [1]: 0.54 nM

CCOC(=O)c1c[nH]c2ccc(Cc3ccccc3)cc2c1=O
Ratio Ki [2]: 27

CCCNC(=O)c1cnc2ccc(CC)cc2c1O
Ki [1]: 0.26 nM

CCCNC(=O)c1cnc2ccc(Cc3ccccc3)cc2c1O
Ki [1]: 0.048 nM

CCCOC(=O)c1cnc2cc(C)nn2c1O
Ki [1]: 870 nM

CCCOC(=O)c1cnc2ccc(CC)cc2c1O
Ki [1]: 1.8 nM

CCOC(=O)c1cnc2ccnn2c1O
Ki [1]: > 10000 nM

CCOC(=O)c1cnc2ccc(Cc3ccccc3)cc2c1O
Ki [3]: 0.27 nM
Ki [4]: 7.2 nM
Ki [1]: 1.4 nM

CCOC(=O)c1c(C)nc2ccc(Br)cc2c1O
Ki [1]: 4200 nM

CCc1ccc2ncc(C(=O)OC(C)CC(C)C)c(O)c2c1 (stereo unspecified)
Ki [1]: 295 nM
